Reference: ChEMBL document CHEMBL2062460, “Disubstituted thiourea derivatives and their activity on CNS: synthesis and biological evaluation” (Eur J Med Chem, 2012)
In brackets after ≈: the same amount, converted by molar mass. Activity calls are given as the source filed them. The rule behind the calls is not given here.

How the values were obtained:
Bacillus subtilis [1] = assay: Antibacterial activity against Bacillus subtilis ATCC 6633 at 400 ug/disc after 18 hrs by disc diffusion method; format: functional; settings: ATCC 6633, 18 h, read-out: DIZ
How it was run: (§1)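 Disc diffusion per CLSI on Mueller–Hinton II agar; 9 mm paper discs loaded from methanol or DMSO solutions to 400 µg per disc, dried; growth inhibition zone diameter read after 18 h at 35 °C.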

Staphylococcus aureus [2] = assay: Antibacterial activity against Staphylococcus aureus NCTC 4163 at 400 ug/disc after 18 hrs by disc diffusion method; format: functional; settings: NCTC 4163, 18 h, read-out: DIZ; how it was run: as §1
Staphylococcus aureus [3] = assay: Antibacterial activity against Staphylococcus aureus ATCC 6538 at 400 ug/disc after 18 hrs by disc diffusion method; format: functional; settings: ATCC 6538, 18 h, read-out: DIZ; how it was run: as §1
Staphylococcus aureus [4] = assay: Antibacterial activity against Staphylococcus aureus ATCC 29213 at 400 ug/disc after 18 hrs by disc diffusion method; format: functional; settings: ATCC 29213, 18 h, read-out: DIZ; how it was run: as §1
Micrococcus luteus = assay: Antibacterial activity against Micrococcus luteus ATCC 9341 at 400 ug/disc after 18 hrs by disc diffusion method; format: functional; settings: ATCC 9341, 18 h, read-out: DIZ; how it was run: as §1
Escherichia coli [5] = assay: Antibacterial activity against Escherichia coli ATCC 25922 at 400 ug/disc after 18 hrs by disc diffusion method; format: functional, organism-based; how it was run: as §1
Escherichia coli [6] = assay: Antibacterial activity against Escherichia coli NCTC 8196 at 400 ug/disc after 18 hrs by disc diffusion method; format: functional, organism-based; how it was run: as §1
Proteus vulgaris = assay: Antibacterial activity against Proteus vulgaris NCTC 4635 at 400 ug/disc after 18 hrs by disc diffusion method; format: functional, organism-based; how it was run: as §1
Pseudomonas aeruginosa = assay: Antibacterial activity against Pseudomonas aeruginosa ATCC 27853 at 400 ug/disc after 18 hrs by disc diffusion method; format: functional, organism-based; how it was run: as §1
Candida albicans = assay: Antifungal activity against Candida albicans ATCC 10231 at 400 ug/disc after 18 hrs by disc diffusion method; format: functional, organism-based
How it was run: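 Yeasts tested by disc diffusion (CLSI) on RPMI agar with 2% glucose; 9 mm paper discs bearing 400 µg compound from methanol or DMSO solution; inhibition zone diameter read after 18 h at 35 °C.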

Staphylococcus aureus [7] = assay: Antibacterial activity against Staphylococcus aureus ATCC 6538 after 18 hrs by twofold serial agar dilution technique; format: functional; settings: ATCC 6538, 18 h
How it was run: (§2)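 Twofold serial agar dilution on Mueller–Hinton II agar, following CLSI guidelines. Compounds were dissolved in methanol or DMSO and tested at final agar concentrations of 3.125–400 µg/mL. Final inoculum was 10^4 CFU/mL.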

Staphylococcus aureus [8] = assay: Antibacterial activity against Staphylococcus aureus ATCC 29213 after 18 hrs by twofold serial agar dilution technique; format: functional; settings: ATCC 29213, 18 h; how it was run: as §2
[9] = tested on: Staphylococcus epidermidis; assay: Antibacterial activity against Staphylococcus epidermidis ATCC 12228 after 18 hrs by twofold serial agar dilution technique; format: functional; settings: ATCC 12228, 18 h; how it was run: as §2
Bacillus subtilis [10] = assay: Antibacterial activity against Bacillus subtilis ATCC 6633 after 18 hrs by twofold serial agar dilution technique; format: functional; settings: ATCC 6633, 18 h
Staphylococcus aureus [11] = assay: Antibacterial activity against methicillin-susceptible Staphylococcus aureus clinical isolate 261/08 after 18 hrs by twofold serial agar dilution technique; format: functional; settings: clinical isolate 261/08, 18 h
How it was run: (§3)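 Clinical isolates came from patients in Warsaw Medical University Hospitals and were classed as methicillin-susceptible or -resistant. MIC was determined by twofold serial agar dilution on Mueller–Hinton II agar (CLSI), 3.125–400 µg/mL in agar, with compounds in methanol or DMSO. Inoculum was 10^4 CFU/mL and plates were read after 18 h at 35 °C.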

Staphylococcus aureus [12] = assay: Antibacterial activity against methicillin-susceptible Staphylococcus aureus clinical isolate 267/08 after 18 hrs by twofold serial agar dilution technique; format: functional; settings: clinical isolate 267/08, 18 h; how it was run: as §3
Staphylococcus aureus [13] = assay: Antibacterial activity against methicillin-susceptible Staphylococcus aureus clinical isolate 268/08 after 18 hrs by twofold serial agar dilution technique; format: functional; settings: clinical isolate 268/08, 18 h; how it was run: as §3
Staphylococcus aureus [14] = assay: Antibacterial activity against methicillin-susceptible Staphylococcus aureus clinical isolate 269/08 after 18 hrs by twofold serial agar dilution technique; format: functional; settings: clinical isolate 269/08, 18 h; how it was run: as §3
Staphylococcus aureus [15] = assay: Antibacterial activity against methicillin-susceptible Staphylococcus aureus clinical isolate 339/09 after 18 hrs by twofold serial agar dilution technique; format: functional; settings: clinical isolate 339/09, 18 h; how it was run: as §3
Staphylococcus aureus [16] = assay: Antibacterial activity against methicillin-resistant Staphylococcus aureus clinical isolate 329/08 after 18 hrs by twofold serial agar dilution technique; format: functional; settings: clinical isolate 329/08, 18 h; how it was run: as §3
Staphylococcus aureus [17] = assay: Antibacterial activity against methicillin-resistant Staphylococcus aureus clinical isolate 325/09 after 18 hrs by twofold serial agar dilution technique; format: functional; settings: clinical isolate 325/09, 18 h; how it was run: as §3
Staphylococcus aureus [18] = assay: Antibacterial activity against methicillin-resistant Staphylococcus aureus clinical isolate 356/09 after 18 hrs by twofold serial agar dilution technique; format: functional; settings: clinical isolate 356/09, 18 h; how it was run: as §3
[19] = tested on: Staphylococcus epidermidis; assay: Antibacterial activity against methicillin-resistant Staphylococcus epidermidis clinical isolate 311/08 after 18 hrs by twofold serial agar dilution technique; format: functional; settings: clinical isolate 311/08, 18 h; how it was run: as §3
[20] = tested on: Staphylococcus epidermidis; assay: Antibacterial activity against methicillin-resistant Staphylococcus epidermidis clinical isolate 316/08 after 18 hrs by twofold serial agar dilution technique; format: functional; settings: clinical isolate 316/08, 18 h; how it was run: as §3
[21] = tested on: Staphylococcus epidermidis; assay: Antibacterial activity against methicillin-resistant Staphylococcus epidermidis clinical isolate 342/09 after 18 hrs by twofold serial agar dilution technique; format: functional; settings: clinical isolate 342/09, 18 h; how it was run: as §3
[22] = tested on: Staphylococcus epidermidis; assay: Antibacterial activity against methicillin-resistant Staphylococcus epidermidis clinical isolate 343/09 after 18 hrs by twofold serial agar dilution technique; format: functional; settings: clinical isolate 343/09, 18 h; how it was run: as §3
[23] = Cytotoxicity against human MT4 cells after 96 hrs by MTT assay; format: cell-based

Row | Structure (SMILES) | zone of inhibition at 400 µg/disc (Bacillus subtilis [1]) [mm] | zone of inhibition at 400 µg/disc (Staphylococcus aureus [2]) [mm] | zone of inhibition at 400 µg/disc (Staphylococcus aureus [3]) [mm] | zone of inhibition at 400 µg/disc (Staphylococcus aureus [4]) [mm] | zone of inhibition at 400 µg/disc (Micrococcus luteus) [mm] | diameter of the inhibition zone (DIZ) (Escherichia coli [5]) | diameter of the inhibition zone (DIZ) (Escherichia coli [6]) | diameter of the inhibition zone (DIZ) (Proteus vulgaris) | diameter of the inhibition zone (DIZ) (Pseudomonas aeruginosa) | diameter of the inhibition zone (DIZ) (Candida albicans) | MIC (Staphylococcus aureus [7]) [µg/mL] | MIC (Staphylococcus aureus [8]) [µg/mL] | MIC [9] [µg/mL] | MIC (Bacillus subtilis [10]) [µg/mL] | MIC (Staphylococcus aureus [11]) [µg/mL] | MIC (Staphylococcus aureus [12]) [µg/mL] | MIC (Staphylococcus aureus [13]) [µg/mL] | MIC (Staphylococcus aureus [14]) [µg/mL] | MIC (Staphylococcus aureus [15]) [µg/mL] | MIC (Staphylococcus aureus [16]) [µg/mL] | other results
1 | Fc1ccc(NC(=S)Nc2nc[nH]n2)cc1 | 22 | 14 | 14 | 11 | 19 | inactive | inactive | inactive | inactive | inactive | 50 (≈ 211 µM) | 25 (≈ 105 µM) | 25 (≈ 105 µM) | 12.5 (≈ 52.7 µM) | 50 (≈ 211 µM) | 50 (≈ 211 µM) | 100 (≈ 421 µM) | 50 (≈ 211 µM) | 50 (≈ 211 µM) | 50 (≈ 211 µM) | MIC (Staphylococcus aureus [17]): 50 µg/mL (≈ 211 µM); MIC (Staphylococcus aureus [18]): 50 µg/mL (≈ 211 µM); MIC [19]: 50 µg/mL (≈ 211 µM); MIC [20]: 100 µg/mL (≈ 421 µM); MIC [21]: 50 µg/mL (≈ 211 µM); MIC [22]: 50 µg/mL (≈ 211 µM); CC50 at 96 h [23]: > 100 µM
2 | S=C(Nc1ccc(Cl)cc1)Nc1nc[nH]n1 | 22 | 23 | 15 | 17 | 26 | inactive | inactive | inactive | inactive | inactive | 25 (≈ 98.5 µM) | 25 (≈ 98.5 µM) | 25 (≈ 98.5 µM) | 12.5 (≈ 49.3 µM) | 25 (≈ 98.5 µM) | 25 (≈ 98.5 µM) | 25 (≈ 98.5 µM) | 25 (≈ 98.5 µM) | 25 (≈ 98.5 µM) | 25 (≈ 98.5 µM) | MIC (Staphylococcus aureus [17]): 25 µg/mL (≈ 98.5 µM); MIC (Staphylococcus aureus [18]): 25 µg/mL (≈ 98.5 µM); MIC [19]: 25 µg/mL (≈ 98.5 µM); MIC [20]: 25 µg/mL (≈ 98.5 µM); MIC [21]: 200 µg/mL (≈ 788 µM); MIC [22]: 25 µg/mL (≈ 98.5 µM); CC50 at 96 h [23]: 47 µM
3 | S=C(Nc1ccc(Br)cc1)Nc1nc[nH]n1 | 30 | 17 | 16 | 16 | 28 | inactive | inactive | inactive | inactive | inactive | 50 (≈ 168 µM) | 25 (≈ 83.8 µM) | 25 (≈ 83.8 µM) | 12.5 (≈ 41.9 µM) | 25 (≈ 83.8 µM) | 25 (≈ 83.8 µM) | 50 (≈ 168 µM) | 25 (≈ 83.8 µM) | 50 (≈ 168 µM) | 50 (≈ 168 µM) | MIC (Staphylococcus aureus [17]): 50 µg/mL (≈ 168 µM); MIC (Staphylococcus aureus [18]): 50 µg/mL (≈ 168 µM); MIC [19]: 50 µg/mL (≈ 168 µM); MIC [20]: 50 µg/mL (≈ 168 µM); MIC [21]: 25 µg/mL (≈ 83.8 µM); MIC [22]: 25 µg/mL (≈ 83.8 µM); CC50 at 96 h [23]: > 100 µM
4 | S=C(Nc1nc[nH]n1)Nc1ccccc1Br | 17 | 11 | 12 | 12 | 16 | inactive | inactive | inactive | inactive | inactive | 50 (≈ 168 µM) | 50 (≈ 168 µM) | 25 (≈ 83.8 µM) | 12.5 (≈ 41.9 µM) | 50 (≈ 168 µM) | 50 (≈ 168 µM) | 50 (≈ 168 µM) | 50 (≈ 168 µM) | 50 (≈ 168 µM) | 50 (≈ 168 µM) | MIC (Staphylococcus aureus [17]): 50 µg/mL (≈ 168 µM); MIC (Staphylococcus aureus [18]): 50 µg/mL (≈ 168 µM); MIC [19]: 100 µg/mL (≈ 335 µM); MIC [20]: 100 µg/mL (≈ 335 µM); MIC [21]: 50 µg/mL (≈ 168 µM); MIC [22]: 50 µg/mL (≈ 168 µM); CC50 at 96 h [23]: > 100 µM
5 | Fc1cccc(NC(=S)Nc2nc[nH]n2)c1 | 32 | 16 | 15 | 18 | 36 | inactive | inactive | inactive | inactive | inactive | 100 (≈ 421 µM) | 50 (≈ 211 µM) | 50 (≈ 211 µM) | 50 (≈ 211 µM) | 25 (≈ 105 µM) | 25 (≈ 105 µM) | 25 (≈ 105 µM) | 12.5 (≈ 52.7 µM) | 12.5 (≈ 52.7 µM) | 12.5 (≈ 52.7 µM) | MIC (Staphylococcus aureus [17]): 12.5 µg/mL (≈ 52.7 µM); MIC (Staphylococcus aureus [18]): 12.5 µg/mL (≈ 52.7 µM)
6 | Fc1ccccc1NC(=S)Nc1nc[nH]n1 | 20 | 12 | 12 | 12 | 24 | inactive | inactive | inactive | inactive | inactive | 200 (≈ 843 µM) | 200 (≈ 843 µM) | 200 (≈ 843 µM) | 100 (≈ 421 µM) | > 400 | > 400 | > 400 | > 400 | > 400 | > 400 | MIC (Staphylococcus aureus [17]): > 400 µg/mL; MIC (Staphylococcus aureus [18]): > 400 µg/mL
